Data taken from the RNAGym collection of RNA variant scans (doi:10.1126/science.aae0568).
Variants at the floor of the assay were thinned out.

B1: tRNA (parent)
chain: GUUCCGUUGGCGUAAUGGUAACGCGUCUCCCUCCUAAGGAGAAGACUGCGGGUUCGAGUCCCGUACGGAACG

Variants of: B1
Test: yeast fitness relative to wild type (ratio to wild type); higher = fitter; tRNA-Arg(CCU), competitive growth, 37 C, YPD
In short: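 Gene amplicons from the start population and from each of six end populations were read by 100-nucleotide paired-end sequencing. Those end populations came from pooled Saccharomyces cerevisiae strains carrying tRNA-Arg(CCU) gene variants at the native locus, competed in YPD at 37°C for 24 hours. Fitness relative to wild type was worked out from changes in genotype frequencies. Genotypes needed ≥ 100 starting reads, and estimates < 0.5 were set to 0.5.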

Going from U13G G38C A42G G56C U59A A70U to U13G G39C A69U, the yeast fitness rises from no more than 0.5 to 0.625.

Going from U13G G39C C46U to U13G G44A C46U A69C, the yeast fitness rises from 0.535 to 0.646.

First: U13G G44C
Second: U13G G48A A65U
The yeast fitness of the first is higher: 0.774 for the first, 0.654 for the second.

Going from U13G G48A C62G A69U to U13G G58A, the yeast fitness rises from 0.599 to 1.08.

Going from U13G G58C to U13G G58C C62U A70U, the yeast fitness falls from 0.969 to no more than 0.5.

First: U13G G67C
Second: U13G G68C
The yeast fitness of the first is higher: 0.777 for the first, 0.584 for the second.

U13G U16C C55A and U13G U16C G39C A65G cannot be ordered by yeast fitness: no more than 0.5 for the first, no more than 0.5 for the second.

U13G U16G C31G C49U and U13G U19A C27U C29U cannot be ordered by yeast fitness: no more than 0.5 for the first, no more than 0.5 for the second.

Going from U13G U19G to U13G U19G A57G C62U, the yeast fitness falls from 1.05 to no more than 0.5.

First: U13G U28A C30A A69U
Second: U13G U28A C55G C66A
The yeast fitness of the first is lower: 0.554 for the first, 0.63 for the second.

U13G U28A U53C C55G C66A and U13G U28C G38C cannot be ordered by yeast fitness: no more than 0.5 for the first, no more than 0.5 for the second.

U13G U32A C60A G63A and U13G U32A G48C G51A C61U A69G cannot be ordered by yeast fitness: no more than 0.5 for the first, no more than 0.5 for the second.

U13G U35A A37G A43U A45C A65C and U13G U35C G38A A42U G58C cannot be ordered by yeast fitness: no more than 0.5 for the first, no more than 0.5 for the second.

First: U13G U35C G38A A42U G58C A65U
Second: U13G U35G A40G C66U
The yeast fitness of the first is lower: no more than 0.5 for the first, 0.526 for the second.

Going from U13G U47A to U13G U47A G68A, the yeast fitness falls from 0.976 to 0.737.

First: U13G U53C G67C
Second: U13G U53C U64C
The yeast fitness of the first is higher: 0.771 for the first, no more than 0.5 for the second.

Compared with A14C A15C, A14C A15C A21U A57G A65G is lower in yeast fitness: 0.518 for the first, no more than 0.5 for the second.

First: A14C A15C C27U C29A C34G G39A G50C
Second: A14C A15C C27U C29A C34G G50C
The yeast fitness of the first is lower: no more than 0.5 for the first, 0.597 for the second.

Compared with A14C A15G A42G A70U, A14C A15G C46G A69G is lower in yeast fitness: 0.569 for the first, no more than 0.5 for the second.

A14C A15G G17C A45C and A14C A15G G23C A57C cannot be ordered by yeast fitness: no more than 0.5 for the first, no more than 0.5 for the second.

A14C A15G G25C U32A A43C G63A A69C and A14C A15G G44C C60A cannot be ordered by yeast fitness: no more than 0.5 for the first, no more than 0.5 for the second.

Compared with A14C A15U A40C G48A, A14C A15U C27U U32C U35G is higher in yeast fitness: no more than 0.5 for the first, 0.584 for the second.

Going from A14C A15U C30U C34G C61A U64A A69U to A14C A15U C33A A37G, the yeast fitness rises from no more than 0.5 to 0.596.

Compared with A14C A15U G18C, A14C A15U U16A G44A A57U is lower in yeast fitness: 0.67 for the first, no more than 0.5 for the second.

A14C A15U U47G and A14C A15U U64G C66A cannot be ordered by yeast fitness: no more than 0.5 for the first, no more than 0.5 for the second.

Compared with A14C A20C A42G G44A, A14C A20C A42G G44A U47C is lower in yeast fitness: 0.633 for the first, no more than 0.5 for the second.

Compared with A14C A20C C30A C34G C66A, A14C A20C C33G A65C C66U is higher in yeast fitness: no more than 0.5 for the first, 0.758 for the second.

A14C A20C C33G A65G and A14C A20C C34U G44C G50C C62U cannot be ordered by yeast fitness: no more than 0.5 for the first, no more than 0.5 for the second.

A14C A20C U32C and A14C A20G C22U C30U cannot be ordered by yeast fitness: no more than 0.5 for the first, no more than 0.5 for the second.

A14C A20G C27U C62U and A14C A20G C30U cannot be ordered by yeast fitness: no more than 0.5 for the first, no more than 0.5 for the second.

First: A14C A20U
Second: A14C A20U A69C
The yeast fitness of the first is higher: 0.641 for the first, no more than 0.5 for the second.

First: A14C A20U A69U
Second: A14C A20U C27G U53C
The yeast fitness of the first is higher: 0.532 for the first, no more than 0.5 for the second.

Going from A14C A20U C27G U59C C61A to A14C A20U C30A C31A G52A G68U, the yeast fitness rises from no more than 0.5 to 0.551.

A14C A20U C31A and A14C A20U C31U cannot be ordered by yeast fitness: no more than 0.5 for the first, no more than 0.5 for the second.

A14C A20U C31U G38C and A14C A20U C33U cannot be ordered by yeast fitness: no more than 0.5 for the first, no more than 0.5 for the second.

Going from A14C A20U C60G to A14C A20U C66A, the yeast fitness falls from 0.571 to no more than 0.5.

A14C A20U G25C A43C and A14C A20U U35C A65G A69U cannot be ordered by yeast fitness: no more than 0.5 for the first, no more than 0.5 for the second.

A14C A21C C24U A36U A43U A65C C66U and A14C A21C C24U A36U A43U G56A G58C C66A cannot be ordered by yeast fitness: no more than 0.5 for the first, no more than 0.5 for the second.

A14C A21C C27U C62U A69C and A14C A21C C29G cannot be ordered by yeast fitness: no more than 0.5 for the first, no more than 0.5 for the second.

Compared with A14C A21C G39A C49G, A14C A21G C22U U47A G56A is higher in yeast fitness: no more than 0.5 for the first, 0.622 for the second.

First: A14C A21G C29A C34U
Second: A14C A21G C29A C34U A69U
The yeast fitness of the first is lower: 0.612 for the first, 0.638 for the second.

First: A14C A21G G25A C33U C61A A69U
Second: A14C A21U A40G A65C
The yeast fitness of the first is lower: no more than 0.5 for the first, 0.621 for the second.

Compared with A14C A21U A42C G58C U64A A69C, A14C A21U C22U A37G G44A A45C C46A C55U U59G is higher in yeast fitness: no more than 0.5 for the first, 0.608 for the second.

Compared with A14C A36C, A14C A36C A69U is higher in yeast fitness: 0.564 for the first, 0.905 for the second.

Going from A14C A36G to A14C A36G A42C, the yeast fitness falls from 0.644 to 0.533.

Compared with A14C A36U, A14C A36U G68A is lower in yeast fitness: 0.591 for the first, no more than 0.5 for the second.

Compared with A14C A37C, A14C A37G C49G is lower in yeast fitness: 0.53 for the first, no more than 0.5 for the second.

Going from A14C A37U to A14C A40C, the yeast fitness falls from 0.655 to 0.6.

A14C A40C G41C C49U C55A A70U and A14C A40G A42U cannot be ordered by yeast fitness: no more than 0.5 for the first, no more than 0.5 for the second.

First: A14C A40G A57G
Second: A14C A40G C49U G58A
The yeast fitness of the first is higher: 0.539 for the first, no more than 0.5 for the second.

A14C A40G C62G G68A and A14C A40U G56C G67U cannot be ordered by yeast fitness: no more than 0.5 for the first, no more than 0.5 for the second.

Going from A14C A42G to A14C A42G G48A, the yeast fitness falls from 0.595 to no more than 0.5.

Compared with A14C A42G G68C, A14C A42U is higher in yeast fitness: no more than 0.5 for the first, 0.524 for the second.

Going from A14C A43G to A14C A43G G68C, the yeast fitness rises from 0.628 to 0.65.

Going from A14C A43G U64A to A14C A43U, the yeast fitness rises from no more than 0.5 to 0.731.

Going from A14C A45C to A14C A45C C60G, the yeast fitness falls from 0.702 to no more than 0.5.

First: A14C A45C G50A
Second: A14C A45G C49U
The yeast fitness of the first is lower: no more than 0.5 for the first, 0.549 for the second.

Compared with A14C A45G G68C, A14C A45U is higher in yeast fitness: no more than 0.5 for the first, 0.717 for the second.

A14C A45U C62A and A14C A45U G48A cannot be ordered by yeast fitness: no more than 0.5 for the first, no more than 0.5 for the second.

A14C A45U G48A A69U and A14C A57C G68C cannot be ordered by yeast fitness: no more than 0.5 for the first, no more than 0.5 for the second.

First: A14C A57G
Second: A14C A57U
The yeast fitness of the first is higher: 0.748 for the first, 0.52 for the second.

Going from A14C A57U C62U G67A to A14C A65G, the yeast fitness rises from 0.508 to 0.776.

First: A14C A69U
Second: A14C A70C
The yeast fitness of the first is higher: 0.763 for the first, 0.684 for the second.

First: A14C A70U
Second: A14C C22A C46A C66U
The yeast fitness of the first is higher: 0.679 for the first, no more than 0.5 for the second.

A14C C22A C55G and A14C C22A G67C cannot be ordered by yeast fitness: no more than 0.5 for the first, no more than 0.5 for the second.

A14C C22A U59G C62G and A14C C22G G25A C31U G58A cannot be ordered by yeast fitness: no more than 0.5 for the first, no more than 0.5 for the second.

A14C C22G G25C A42G G44A C61G and A14C C22G G52C cannot be ordered by yeast fitness: no more than 0.5 for the first, no more than 0.5 for the second.

A14C C22G G52C A65U and A14C C22G G63C cannot be ordered by yeast fitness: no more than 0.5 for the first, no more than 0.5 for the second.

A14C C22G U26G and A14C C22U C24U A37G cannot be ordered by yeast fitness: no more than 0.5 for the first, no more than 0.5 for the second.

Compared with A14C C22U C34U, A14C C22U C55U C61G C62G is lower in yeast fitness: 0.79 for the first, no more than 0.5 for the second.

A14C C22U G41A C61U C66U and A14C C22U U64C A70G cannot be ordered by yeast fitness: no more than 0.5 for the first, no more than 0.5 for the second.

A14C C24A A40G C49A C61G and A14C C24A G52A U53A cannot be ordered by yeast fitness: no more than 0.5 for the first, no more than 0.5 for the second.

Compared with A14C C24G, A14C C24G A45C U59C C61U is lower in yeast fitness: 0.579 for the first, no more than 0.5 for the second.

A14C C24G G52C C55U C66U and A14C C24G U26A A36G A40U A43U cannot be ordered by yeast fitness: no more than 0.5 for the first, no more than 0.5 for the second.

A14C C24U A36G G68C and A14C C24U A40U G44A A70G cannot be ordered by yeast fitness: no more than 0.5 for the first, no more than 0.5 for the second.

A14C C24U A45U G51C and A14C C24U U35C cannot be ordered by yeast fitness: no more than 0.5 for the first, no more than 0.5 for the second.

Compared with A14C C27A A37G G51C, A14C C27A C31A A70U is lower in yeast fitness: 0.615 for the first, no more than 0.5 for the second.

A14C C27A C31A G63A and A14C C27A G39A C55U A70G cannot be ordered by yeast fitness: no more than 0.5 for the first, no more than 0.5 for the second.

First: A14C C27A U28A A45G
Second: A14C C27A U54A A69G
The yeast fitness of the first is lower: no more than 0.5 for the first, 0.647 for the second.

Going from A14C C27G to A14C C27G A40U A70U, the yeast fitness falls from 0.574 to no more than 0.5.

First: A14C C27G A70U
Second: A14C C27G C30G G38C
The yeast fitness of the first is higher: 0.54 for the first, no more than 0.5 for the second.

A14C C27G C33A A45U G63C A69G and A14C C27G C33A A45U G67U cannot be ordered by yeast fitness: no more than 0.5 for the first, no more than 0.5 for the second.

A14C C27G C46G A57C A70C and A14C C27G C46G A57G A65G cannot be ordered by yeast fitness: no more than 0.5 for the first, no more than 0.5 for the second.

For A14C C27G C46G A65G, the yeast fitness was 0.576.
